In brackets after ≈: the same amount, converted by molar mass.
What was measured:
Type in all cases: functional
Staphylococcus aureus = experiment: Antimicrobial activity against Staphylococcus aureus ATCC 9144 after 24 hrs using thiazoyl blue by agar overlay bioautography method
Method in brief: (§1)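 Agar-overlay TLC bioautography. Stock samples (10 mg/mL) were serially diluted to 5.0, 1.0, 0.05 and 0.001 mg/mL, spotted on silica gel TLC plates and dried. Plates were overlaid with Sabouraud dextrose agar seeded with 24-h cultures and run in duplicate. Incubation was 24 h at 37 °C for S. aureus and E. coli, and 25 °C for B. subtilis, P. aeruginosa and C. albicans. Plates were then sprayed with MTT and incubated a further 4 h. MIQ was the lowest loading giving a white inhibition zone.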

Bacillus subtilis = experiment: Antimicrobial activity against Bacillus subtilis ATCC 6633 after 24 hrs using thiazoyl blue by agar overlay bioautography method; method in brief: as §1
Pseudomonas aeruginosa = experiment: Antimicrobial activity against Pseudomonas aeruginosa NCTC 10332 after 24 hrs using thiazoyl blue by agar overlay bioautography method; method in brief: as §1
Candida albicans = experiment: Antimicrobial activity against Candida albicans ATCC 10231 after 24 hrs using thiazoyl blue by agar overlay bioautography method; method in brief: as §1
Escherichia coli = experiment: Antimicrobial activity against Escherichia coli ATCC 11229 after 24 hrs using thiazoyl blue by agar overlay bioautography method; method in brief: as §1
[1] = tested on: Radical scavenging activity; experiment: Antioxidant activity assessed as DPPH radical scavenging activity after 30 mins by spectrophotometric analysisic analysis
Method in brief: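 Methanolic samples (0.005–0.5 mg/mL) were mixed 1:1 by volume with 2% DPPH and incubated in the dark at room temperature. Absorbance at 517 nm was read at 0.5, 1, 3, 6 and 24 h. Percent scavenged = (A_blank − A_sample)/A_blank × 100, with the blank being DPPH without sample. Ascorbic acid served as reference. Run in triplicate.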

[2] = Antioxidant activity assessed as H2O2 scavenging activity at 12.5 to 250 ug/mL after 30 mins by spectrophotometric analysisic analysis
Method in brief: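 Hydrogen peroxide (32.7 mM in PBS, pH 7.4; 0.6 mL) was combined with 0.05–1 mL of 1 mg/mL extract or standard (gallic acid, ascorbic acid) and made up to 4 mL with water. A230 was read before and after 30 min. Background correction used buffer without peroxide. Percent scavenged = (A0 − A1)/A0 × 100.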

Structure (SMILES) | MIC (Staphylococcus aureus) | MIC (Bacillus subtilis) | MIC (Pseudomonas aeruginosa) | MIC (Candida albicans) | MIC (Escherichia coli) | EC50 [1] | Activity [2]
CCO[C@@H]1[C@@H](O)[C@H](O)[C@@H](CO)O[C@@H]1O | 50 µg | 50 µg | 50 µg | 50 µg | 50 µg |  | 
O=C1O[C@H]([C@@H](O)CO)C(O)=C1O [ASCORBIC ACID] |  |  |  |  |  | 41.08 µg/mL (≈ 233 µM) | > 50%
CCCCCCCCCCCCCCCCCCCCCC(=O)O [BEHENIC ACID] | 50 µg | 50 µg | 50 µg | 50 µg | 50 µg |  | 
CC[C@H](CC[C@@H](C)[C@H]1CC[C@H]2[C@@H]3CC=C4C[C@@H](O)CC[C@]4(C)[C@H]3CC[C@]12C)C(C)C [BETA-SITOSTEROL] | 50 µg | 50 µg | 50 µg | 50 µg | 50 µg |  | 
O=C(N[C@H](CO)[C@H](O)c1ccc([N+](=O)[O-])cc1)C(Cl)Cl [CHLORAMPHENICOL] | 0.001 µg | 0.001 µg | 0.001 µg | 0.001 µg | 0.001 µg |  | 
O=C(O)c1cc(O)c(O)c(O)c1 [GALLIC ACID] | 50 µg | 50 µg | 50 µg | 50 µg | 50 µg | 1.85 µg/mL (≈ 10.9 µM) | > 50%
O=C1C=C2C=C[C@@H](O)[C@H](O)[C@H]2O1 [GRIFFONILIDE] | 50 µg | 50 µg | 50 µg | 50 µg | 50 µg |  | 
N#C/C=C1/C=C[C@@H](O)[C@H](O)[C@H]1O[C@@H]1O[C@H](CO)[C@@H](O)[C@H](O)[C@H]1O [GRIFFONIN] | 50 µg | 50 µg | 50 µg | 50 µg | 50 µg |  | 
CCCCCCCC/C=C\CCCCCCCC(=O)O [OLEIC ACID] | 50 µg | 50 µg | 50 µg | 50 µg | 50 µg |  | 
O=C(O)c1ccc(O)c(O)c1 [PROTOCATECHUIC ACID] | 50 µg | 50 µg | 50 µg | 50 µg | 50 µg |  | 
OC[C@H]1O[C@@](CO)(O[C@H]2O[C@H](CO)[C@@H](O)[C@H](O)[C@H]2O)[C@@H](O)[C@@H]1O [SUCROSE] | 50 µg | 50 µg | 50 µg | 50 µg | 50 µg |  | 
